# Rows were chosen to be rich in hits. Some 3.5% of all compounds tested hit in one or more screens of this group.
# Env fusion inh: HIV envelope-mediated fusion inhibition; HeLa-JRFL Env/CEM21 cell fusion, luciferase; inhibition, % at 12.3 µM; 1.1% of 360,000 active;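 active = mean replicate inhibition score of at least 50 and every replicate individually at or above 50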;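 note: 0% = plate neutral controls and 100% = maraviroc near 300 nM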
# rRNA inh HTS: inhibitors of bacterial rRNA selective over humanized ribosomes; E. coli WT GFP vs humanized-ribosome RFP mutants, fluorescence, 24 h; active compounds read low; DMSO median 0, no signal -100; 1.6% of 350,000 active; GFP signal change (wild-type ribosome), % (no concentration beside the values); AID 720706;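 active = significant combined selectivity score with lowered wild-type GFP, culture density cut under 30%, mutant RFP and density less affected; inactive = any of these conditions unmet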
# FGF22 binding: FGF22 (human) thermal shift binding; Q9HCT0; recombinant FGF22 thermal shift, SYPRO orange fluorescence; percent of sucrose octasulfate shift, DMSO zero; activity (Tm shift, normalised), % at 9.99 µM; 1.5% of 340,000 active;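 active = mean Tm shift, scaled 0 neutral to 100 positive control, at about 1.3% or above, every replicate too, limit read from the data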
# Target sequence (Q9HCT0 whole entry, looked up): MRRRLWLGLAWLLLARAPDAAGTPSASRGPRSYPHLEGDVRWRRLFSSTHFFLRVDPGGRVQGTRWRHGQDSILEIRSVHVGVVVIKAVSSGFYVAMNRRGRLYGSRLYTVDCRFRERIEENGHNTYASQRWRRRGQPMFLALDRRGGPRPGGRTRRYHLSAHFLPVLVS
# Cneo AK release: Cryptococcus neoformans lysis via adenylate kinase release; 0.2% of 360,000 active; AID 651654; C. neoformans lysis, adenylate kinase release luminescence, 4 h; normalised: neutral wells 0, clomiphene wells 100; lysis activity, % at 15 µM;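 active = mean lysis activity across replicates of at least 80%, whatever share of replicates individually reach that level; inactive = mean lysis activity below 80%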
#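 Assay system: C. neoformans cells. Amount: yeast cell density of 5 × 10^6 cells/mL. Technique: AK luminescence. Buffer or medium: YPD. Times: static 4 h at 37 °C with compound, 1 h detection. Dosing: single-point compound dose. Read-out: lysis from increased AK signal.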
# PGC1a acetyl inh: lowers PGC1a acetylation signal in U2OS cells; inhibition, % at 15.6 µM; AlphaScreen anti-acetyl-lysine; with virally co-expressed GCN5 acetyltransferase; 0.17% of 350,000 active;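 active = every replicate shows inhibition of at least 40%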;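 note: 0% = neutral control wells and 100% = positive control wells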
# ERAP1 HTS inh: ERAP1 (human) enzyme inhibition; Q9NZ08; recombinant ERAP1, Leu-AMC fluorescence, 60 min; inhibition, % at 10.7 µM; 0.15% of 340,000 active;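 active = mean replicate inhibition of at least 30%, or all replicates individually reaching that 30% level; inactive = mean below 30% and not every replicate reaching it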;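 note: 0% = neutral control wells and 100% = L-leucinethiol positive control wells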
# Starred values were filed as active, the others as inactive; nt = no result given; ! = a repeat was not active; [ ] = dose if it differs, or a comment.
SMILES,Env fusion inh,rRNA inh HTS,FGF22 binding,Cneo AK release,PGC1a acetyl inh,ERAP1 HTS inh
COc1ccc(CN(C)C[C@@H]2Oc3ccc(NS(C)(=O)=O)cc3CC(=O)N([C@H](C)CO)C[C@H]2C)cc1,12[16.7 µM],0,-1,97*,7,7
Nc1ncnc2nc(SCCN3CCCCC3)[nH]c12,-53,nt,nt,0,-3,nt
O=C(CSc1nnc(CNC(=O)c2ccco2)o1)c1ccc(Cl)cc1,-9,nt,nt,2,2,nt
Cc1ccc2nc3sc(C(=O)N4CCOCC4)c(N)c3cc2c1,74*,nt,nt,-4,nt,nt
Cc1ccc(S(=O)(=O)NOCc2ccccc2)cc1,0,-6,0,2,-6,-1
COc1ccccc1N1CCN(C(=O)c2[nH]c(C(F)(F)F)nc2-c2ccccc2)CC1,-99,-8,0,-3,6,-2
CC(=O)c1ccc(-c2c(C)cc3oc(=O)cc(-c4ccccc4)c3c2C)cc1,-24,-22*,0,1,nt,nt
C=C(C)c1cccc(C(C)(C)NC(=O)Nc2ccc(OC)cc2)c1,15,7,43*,0,nt,-3
CCN(CC)S(=O)(=O)c1ccccc1/C=N\O,nt,nt,nt,4,1,nt
O=C(c1ccc(-c2ccccc2)cc1)c1ccccc1C(=O)N1CCOCC1,-7,nt,nt,-4,1,nt
c1cc2c(cc1C1=NNC(=NC3CC3)SC1)OCCO2,65*,-3,0,nt,nt,-4
CCC(C)Sc1cc(-c2nc3ccccn3c2NC2CCCCC2)ccc1OC (stereo not given),59*!,2,0,-1,-4,-1
COc1ccc(C)cc1NC(=O)Nc1cnccn1,-13,-1,0,nt,7,5
COc1ccc(CN(C)C[C@H]2Oc3ccc(NS(C)(=O)=O)cc3CC(=O)N([C@@H](C)CO)C[C@H]2C)cc1,-43[16.7 µM],5,-1,81*,-17,13
CCC(=O)N(CCc1ccc(S(N)(=O)=O)cc1)C1CC(=O)N(c2ccc(OC)cc2)C1=O (stereo not given),11,6,0,nt,7,1
O=[N+]([O-])c1ccc(CC(Cl)c2ccccn2)cc1 (stereo not given),-26,-24*,0,2,6,-1
Cn1nc(-c2ccccc2)c(-c2nc(-c3cccc(C(F)(F)F)c3)no2)c1Cl,-25,4,nt,-2,-19,4
O=C(CCc1ccc(O)c(O)c1)NNC(=S)Nc1ccc(Br)cc1Cl,20,-24*,1,3,0,2
Cc1ccc2nc3c(c(C(=O)OCC(=O)NC4CCS(=O)(=O)C4)c2c1)CCCC3 (stereo not given),-3,-23,43*,nt,2,-3
CCN(CC)S(=O)(=O)c1cc([N+](=O)[O-])ccc1NNC(=O)Nc1ccc(F)cc1,57*,nt,nt,0,4,nt
COc1ccccc1NC(=O)CSc1nc2ccccc2n1C(C)=O,-9,nt,nt,-5,-14,nt
C[C@H]1CN([C@@H](C)CO)C(=O)c2cc(NC(=O)CCCCCC(=O)Nc3ccccc3N)ccc2O[C@H]1CN(C)S(=O)(=O)c1cccs1,nt,-4,0,nt,0,1
O=c1cccc2n1Cc1cc3ccccc3nc1-2,nt,-11,44*,0,1,-6
CN(/N=C/c1cc([N+](=O)[O-])ccc1O)c1ccccc1,25,22,0,nt,nt,1
C(=N\Nc1ncnc2nc[nH]c12)/c1cccs1,-13,2,43*,-1,nt,0
